ChEMBL document CHEMBL4138308, “Simultaneous Targeting of RGD-Integrins and Dual Murine Double Minute Proteins in Glioblastoma Multiforme” (J Med Chem, 2018)
Each block holds one compound with its values, some of them ahead of it. Calls of active or inactive are those of the source. The calls are words filed in the database; no cut-off is given here.

Experiments:
[1] = test system: T98G; test: Antiproliferative activity against human T98G cells harboring p53 mutant at nanomolar concentration after 72 hrs by MTS assay; type: functional, cell-based
How it was run: (§1)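 Cells seeded ~5000 cells/cm2, after 24 h medium replaced with compound in DMSO (DMSO 1% v/v in controls), alone or in combination at 100 nM each, or concentration series (U87MG 1–100 nM). 72 h exposure; proliferation read by MTS, expressed as % of DMSO control (mean ± SEM, N = 3); IC50 from sigmoid dose–response fit.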

[2] = molecular target: Integrin alpha-5/beta-1 (Homo sapiens, UniProt P05556+P08648); test: Inhibition of fibronectin binding to soluble alpha5beta1 integrin (unknown origin) after 1 hr by ELISA; type: protein-complex assay
Chain of Integrin alpha-5/beta-1 (P05556 21-798 limits assumed): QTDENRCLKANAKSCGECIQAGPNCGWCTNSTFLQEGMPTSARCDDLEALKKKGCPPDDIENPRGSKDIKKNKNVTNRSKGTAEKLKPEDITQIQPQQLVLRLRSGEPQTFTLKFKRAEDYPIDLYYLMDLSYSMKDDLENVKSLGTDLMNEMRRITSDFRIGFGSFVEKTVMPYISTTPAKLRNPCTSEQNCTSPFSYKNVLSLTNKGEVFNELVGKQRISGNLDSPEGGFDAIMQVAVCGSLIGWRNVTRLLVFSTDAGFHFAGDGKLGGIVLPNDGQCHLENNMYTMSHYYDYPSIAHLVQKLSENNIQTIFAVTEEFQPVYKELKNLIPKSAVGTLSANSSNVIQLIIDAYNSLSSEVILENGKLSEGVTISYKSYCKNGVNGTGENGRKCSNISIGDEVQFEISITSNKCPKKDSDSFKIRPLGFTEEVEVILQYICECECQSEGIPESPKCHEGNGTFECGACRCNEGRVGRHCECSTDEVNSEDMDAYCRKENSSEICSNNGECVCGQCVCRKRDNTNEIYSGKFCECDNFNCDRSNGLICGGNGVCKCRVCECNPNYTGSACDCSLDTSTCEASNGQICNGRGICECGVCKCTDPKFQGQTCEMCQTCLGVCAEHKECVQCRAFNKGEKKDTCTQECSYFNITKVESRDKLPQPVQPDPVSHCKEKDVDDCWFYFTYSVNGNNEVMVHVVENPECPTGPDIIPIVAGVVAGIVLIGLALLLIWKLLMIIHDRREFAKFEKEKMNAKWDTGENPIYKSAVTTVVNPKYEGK
Chain of Integrin alpha-5/beta-1 (P08648 42-894 limits assumed): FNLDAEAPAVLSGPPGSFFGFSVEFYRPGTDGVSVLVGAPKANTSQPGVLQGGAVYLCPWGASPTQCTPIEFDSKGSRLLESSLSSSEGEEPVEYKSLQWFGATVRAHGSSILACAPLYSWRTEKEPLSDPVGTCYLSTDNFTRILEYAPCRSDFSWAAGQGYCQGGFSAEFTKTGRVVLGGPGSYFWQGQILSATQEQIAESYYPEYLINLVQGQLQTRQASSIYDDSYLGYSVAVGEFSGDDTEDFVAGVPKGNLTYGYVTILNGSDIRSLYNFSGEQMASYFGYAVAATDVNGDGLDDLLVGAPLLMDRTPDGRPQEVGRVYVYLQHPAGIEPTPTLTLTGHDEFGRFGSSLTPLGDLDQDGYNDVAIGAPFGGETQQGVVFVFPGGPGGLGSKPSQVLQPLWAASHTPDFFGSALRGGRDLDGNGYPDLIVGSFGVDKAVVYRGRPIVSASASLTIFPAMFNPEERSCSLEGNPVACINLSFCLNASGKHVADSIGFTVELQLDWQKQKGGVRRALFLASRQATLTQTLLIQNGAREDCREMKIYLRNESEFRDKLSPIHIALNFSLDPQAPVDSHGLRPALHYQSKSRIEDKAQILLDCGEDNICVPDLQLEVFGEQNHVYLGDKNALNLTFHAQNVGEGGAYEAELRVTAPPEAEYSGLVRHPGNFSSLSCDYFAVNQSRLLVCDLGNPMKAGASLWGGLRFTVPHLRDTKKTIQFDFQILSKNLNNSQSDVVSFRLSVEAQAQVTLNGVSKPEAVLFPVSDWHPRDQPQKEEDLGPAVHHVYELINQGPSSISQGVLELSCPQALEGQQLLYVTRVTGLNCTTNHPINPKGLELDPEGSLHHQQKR
Chain of Integrin alpha-5/beta-1 (P08648 895-1049 limits assumed): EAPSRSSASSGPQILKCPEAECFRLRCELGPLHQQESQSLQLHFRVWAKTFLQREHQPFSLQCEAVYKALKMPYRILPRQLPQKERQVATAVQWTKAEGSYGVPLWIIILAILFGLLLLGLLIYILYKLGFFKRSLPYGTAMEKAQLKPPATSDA

[3] = species on record: Homo sapiens; details: 100 nM
[4] = species on record: Homo sapiens; details: 100 nM; remark: listed apart in the source
[5] = test system: U-87 MG; test: Antiproliferative activity against human U87MG cells after 72 hrs by MTS assay
[6] = species on record: Homo sapiens; details: 100 nM; remark: listed apart in the source
[7] = species on record: Homo sapiens; details: 100 nM; remark: listed apart in the source
[8] = test system: T98G; test: Antiproliferative activity against human T98G cells harboring p53 mutant at micromolar concentration after 72 hrs by MTS assay; type: functional, cell-based; how it was run: as §1
[9] = test system: U-87 MG; test: Anti-invasive activity in human U87MG cells at 10 uM after 24 hrs by transwell assay; type: functional, U-87MG ATCC
How it was run: (§2)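 U87MG cells suspended in serum-free medium (60,000 cells), treated at 10 μM (each agent at 10 μM when combined), placed in upper chamber of Matrigel-coated (0.32 mg/mL) transwell; lower chamber RPMI with 10% FBS. Invasion 24 h at 37 °C; cells on lower membrane surface fixed with p-formaldehyde, crystal violet stained, counted in five random fields per filter. Mean ± SEM vs DMSO control.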

[10] = species on record: Homo sapiens; details: 100 nM; remark: listed apart in the source
[11] = molecular target: Integrin alpha-V/beta-3 (Homo sapiens, UniProt P05106+P06756); test: Inhibition of vitronectin binding to human alphaVbeta3 integrin after 1 hr by ELISA; type: protein-complex assay
Chain of Integrin alpha-V/beta-3 (P05106 27-788 limits assumed): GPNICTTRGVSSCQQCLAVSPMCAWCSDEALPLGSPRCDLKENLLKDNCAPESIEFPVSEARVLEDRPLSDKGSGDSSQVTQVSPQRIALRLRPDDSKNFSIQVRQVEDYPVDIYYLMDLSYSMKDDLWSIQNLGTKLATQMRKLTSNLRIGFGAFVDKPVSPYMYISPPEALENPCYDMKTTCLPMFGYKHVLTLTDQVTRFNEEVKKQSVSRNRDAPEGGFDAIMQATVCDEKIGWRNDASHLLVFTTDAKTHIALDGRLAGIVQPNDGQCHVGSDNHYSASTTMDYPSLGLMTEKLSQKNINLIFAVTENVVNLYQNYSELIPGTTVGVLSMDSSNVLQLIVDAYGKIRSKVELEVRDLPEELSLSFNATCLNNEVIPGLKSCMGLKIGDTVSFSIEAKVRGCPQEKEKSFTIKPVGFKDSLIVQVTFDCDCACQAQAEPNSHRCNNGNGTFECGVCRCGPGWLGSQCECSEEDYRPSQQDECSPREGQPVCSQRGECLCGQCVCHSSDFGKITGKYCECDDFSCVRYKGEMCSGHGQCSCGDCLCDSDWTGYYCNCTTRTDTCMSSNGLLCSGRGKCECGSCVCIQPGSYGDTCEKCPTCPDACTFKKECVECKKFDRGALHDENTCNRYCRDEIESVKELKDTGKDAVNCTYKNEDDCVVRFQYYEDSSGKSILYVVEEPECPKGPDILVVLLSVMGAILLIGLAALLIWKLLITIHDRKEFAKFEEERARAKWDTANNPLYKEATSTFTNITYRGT
Chain of Integrin alpha-V/beta-3 (P06756 31-889 limits assumed): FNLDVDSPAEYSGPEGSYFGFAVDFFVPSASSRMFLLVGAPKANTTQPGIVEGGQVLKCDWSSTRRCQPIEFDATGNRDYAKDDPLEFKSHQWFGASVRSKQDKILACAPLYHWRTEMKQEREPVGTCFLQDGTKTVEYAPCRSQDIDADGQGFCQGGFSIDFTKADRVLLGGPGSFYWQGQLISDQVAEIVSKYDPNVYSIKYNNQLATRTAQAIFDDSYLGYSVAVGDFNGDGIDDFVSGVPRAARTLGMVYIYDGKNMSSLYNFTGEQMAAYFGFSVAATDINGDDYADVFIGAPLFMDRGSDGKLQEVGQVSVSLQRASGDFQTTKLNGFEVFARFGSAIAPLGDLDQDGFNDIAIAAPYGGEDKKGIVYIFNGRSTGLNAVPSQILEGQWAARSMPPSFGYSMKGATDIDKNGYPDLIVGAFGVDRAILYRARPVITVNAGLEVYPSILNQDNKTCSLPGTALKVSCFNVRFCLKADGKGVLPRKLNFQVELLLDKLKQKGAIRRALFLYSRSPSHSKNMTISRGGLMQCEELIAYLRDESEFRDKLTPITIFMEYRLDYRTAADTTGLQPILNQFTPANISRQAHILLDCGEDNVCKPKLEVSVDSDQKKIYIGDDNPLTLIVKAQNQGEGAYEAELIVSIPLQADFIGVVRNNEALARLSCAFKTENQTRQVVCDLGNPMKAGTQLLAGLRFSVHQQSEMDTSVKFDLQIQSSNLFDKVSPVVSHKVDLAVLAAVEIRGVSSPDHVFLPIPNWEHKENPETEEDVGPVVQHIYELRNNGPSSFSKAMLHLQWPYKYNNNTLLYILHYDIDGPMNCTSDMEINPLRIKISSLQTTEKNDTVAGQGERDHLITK
Chain of Integrin alpha-V/beta-3 (P06756 891-1048 limits assumed): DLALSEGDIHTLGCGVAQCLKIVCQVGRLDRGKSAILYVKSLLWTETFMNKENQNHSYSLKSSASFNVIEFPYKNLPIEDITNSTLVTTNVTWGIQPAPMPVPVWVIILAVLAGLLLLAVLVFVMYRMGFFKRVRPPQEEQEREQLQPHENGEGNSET
How it was run: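 Plates coated overnight at 4 °C with vitronectin 1.0 μg/mL in carbonate buffer pH 9.6, blocked 1 h with TSB (Ca2+, Mg2+, Mn2+, 1% BSA). Soluble human αvβ3 (final 1.0 μg/mL) with inhibitor (final 0.128–400 nM) 1 h at room temperature; detection by anti-CD51/61 then peroxidase secondary, absorbance 405 nm. Duplicates; IC50 from curve inflection point; internal standard per plate.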

[12] = molecular target: T1, E3 ubiquitin-protein ligase Mdm2 (Homo sapiens, UniProt Q00987); test: Displacement of p53 from MDM2 in human U87MG cells incubated for 10 mins by sandwich ELISA method; type: cell-based
Target sequence in this assay (Q00987 whole entry): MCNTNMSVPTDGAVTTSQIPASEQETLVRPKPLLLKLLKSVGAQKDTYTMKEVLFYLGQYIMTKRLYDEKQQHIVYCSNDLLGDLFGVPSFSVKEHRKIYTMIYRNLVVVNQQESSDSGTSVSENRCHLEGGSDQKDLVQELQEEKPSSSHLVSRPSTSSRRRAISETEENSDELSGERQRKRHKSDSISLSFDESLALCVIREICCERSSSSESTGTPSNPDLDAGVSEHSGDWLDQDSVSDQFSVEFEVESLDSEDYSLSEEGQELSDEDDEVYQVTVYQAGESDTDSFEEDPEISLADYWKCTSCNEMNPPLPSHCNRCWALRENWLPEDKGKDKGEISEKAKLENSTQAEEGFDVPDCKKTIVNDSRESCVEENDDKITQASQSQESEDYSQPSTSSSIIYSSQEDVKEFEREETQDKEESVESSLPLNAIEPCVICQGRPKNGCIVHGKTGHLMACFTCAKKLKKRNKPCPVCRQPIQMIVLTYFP

[13] = molecular target: T2, Protein Mdm4 (Homo sapiens, UniProt O15151); test: Displacement of p53 from MDM4 in human SHSY-5Y cells incubated for 10 mins by sandwich ELISA method; type: cell-based
T2 sequence (O15151 whole entry): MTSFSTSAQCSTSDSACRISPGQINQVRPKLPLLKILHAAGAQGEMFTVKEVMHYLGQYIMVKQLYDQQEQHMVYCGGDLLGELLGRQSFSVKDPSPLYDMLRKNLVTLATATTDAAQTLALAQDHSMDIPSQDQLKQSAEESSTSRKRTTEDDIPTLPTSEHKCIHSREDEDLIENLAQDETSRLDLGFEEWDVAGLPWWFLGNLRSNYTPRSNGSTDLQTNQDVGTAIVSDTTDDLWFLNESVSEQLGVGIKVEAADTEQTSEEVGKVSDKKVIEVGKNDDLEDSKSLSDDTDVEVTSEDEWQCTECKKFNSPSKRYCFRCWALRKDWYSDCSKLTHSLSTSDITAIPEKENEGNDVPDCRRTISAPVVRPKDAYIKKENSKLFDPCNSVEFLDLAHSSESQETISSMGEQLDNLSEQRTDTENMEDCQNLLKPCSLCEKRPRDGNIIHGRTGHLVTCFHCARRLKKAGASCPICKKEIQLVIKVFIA

[14] = test system: U-87 MG; test: Antiproliferative activity against human U87MG cells at 100 nM after 72 hrs in presence of MDM2 inhibitor nutlin-3 by MTS assay; type: functional, cell-based; details: U-87MG ATCC; how it was run: as §1
[15] = test system: U-87 MG; test: Antiproliferative activity against human U87MG cells at 100 nM after 72 hrs by MTS assay; type: functional, cell-based; details: U-87MG ATCC; how it was run: as §1
[16] = test system: U-87 MG; test: Anti-invasive activity in human U87MG cells at 10 uM after 24 hrs in presence of MDM2 inhibitor nutlin-3 and MDM4 inhibitor SJ-1722550 by transwell assay; type: functional, cell-based; details: U-87MG ATCC; how it was run: as §2
[17] = molecular target: T1, E3 ubiquitin-protein ligase Mdm2; test: Displacement of p53 from MDM2 in human U87MG cells at 100 uM incubated for 10 mins by sandwich ELISA method relative to control; type: cell-based
How it was run: (§3)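 Native complexes in cell lysates (U87MG for p53/MDM2; SHSY-5Y for p53/MDM4). Compound incubated with lysate 10 min at room temperature, then 90 min in wells precoated with anti-MDM2 or anti-MDM4; blocked with 1% BSA, anti-p53 (1:250) 90 min, HRP secondary 60 min, TMB read at 450 nm. Blanks lacked anti-p53. Mean of three determinations.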
Target sequence in this assay (Q00987 whole entry, looked up): as the sequence (Q00987 whole entry) above

[18] = test system: U-87 MG; test: Antiproliferative activity against human U87MG cells at 100 nM after 72 hrs in presence of MDM2 inhibitor nutlin-3 and MDM4 inhibitor SJ-1722550 by MTS assay; type: functional, cell-based; details: U-87MG ATCC; how it was run: as §1
[19] = molecular target: T3, Protein Mdm4 (Homo sapiens) (UniProt O15151); test: Displacement of p53 from MDM4 in human SHSY-5Y cells at 100 uM incubated for 10 mins by sandwich ELISA method relative to control; type: cell-based; how it was run: as §3
T3 sequence (whole entry): T2 sequence (O15151 whole entry)

[20] = molecular target: T3, Protein Mdm4 (Homo sapiens); test: Inhibition of MDM4 in human U87MG cells assessed as increase in p53 accumulation at 100 nM after 24 hrs in presence of MDM2 inhibitor nutlin-3 by Western blot method; type: cell-based
How it was run: (§4)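 U87MG cells treated 24 h with agents at 100 nM, alone or combined; 40 μg lysate protein resolved by SDS-PAGE, immunoblotted for p53 with GAPDH loading control; bands quantified by densitometry as % of DMSO control (mean ± SEM, N = 3).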

[21] = molecular target: T3, Protein Mdm4 (Homo sapiens); test: Inhibition of MDM4 in human U87MG cells assessed as increase in p21 mRNA expression at 100 nM after 24 hrs by RT-PCR method; type: cell-based
How it was run: (§5)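 U87MG cells exposed to agents at 100 nM, alone or combined, for 8 or 24 h; total RNA extracted, cDNA made from 500 ng RNA, MDM2, PUMA and p21 transcripts quantified by real-time PCR. Data as % of DMSO control, mean ± SEM, N = 3.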

[22] = molecular target: T3, Protein Mdm4 (Homo sapiens); test: Inhibition of MDM4 in human U87MG cells assessed as increase in PUMA mRNA expression at 100 nM after 24 hrs in presence of alphaVbeta3 inhibitor cilengitide by RT-PCR method; type: cell-based; how it was run: as §5
[23] = molecular target: T3, Protein Mdm4 (Homo sapiens); test: Inhibition of MDM4 in human U87MG cells assessed as increase in p53 accumulation at 100 nM after 24 hrs in presence of MDM2 inhibitor nutlin-3 and alphaVbeta3 inhibitor cilengitide by Western blot method; type: cell-based; how it was run: as §4
[24] = molecular target: T3, Protein Mdm4 (Homo sapiens); test: Inhibition of MDM4 in human U87MG cells assessed as increase in MDM2 mRNA expression at 100 nM after 8 hrs in presence of MDM2 inhibitor nutlin-3 by RT-PCR method; type: cell-based; how it was run: as §5
[25] = molecular target: T3, Protein Mdm4 (Homo sapiens); test: Inhibition of MDM4 in human U87MG cells assessed as increase in PUMA mRNA expression at 100 nM after 24 hrs by RT-PCR method; type: cell-based; how it was run: as §5
[26] = test system: U-87 MG; test: Anti-invasive activity in human U87MG cells at 10 uM after 24 hrs in presence of MDM2 inhibitor nutlin-3 and alphaVbeta3 inhibitor cilengitide by transwell assay; type: functional, cell-based; details: U-87MG ATCC; how it was run: as §2
[27] = molecular target: MDM4 (Homo sapiens) (UniProt O15151); test: Inhibition of MDM4 in human U87MG cells assessed as increase in PUMA mRNA expression at 100 nM after 24 hrs in presence of MDM2 inhibitor nutlin-3 and alphaVbeta3 inhibitor cilengitide by RT-PCR method
[28] = molecular target: T3, Protein Mdm4 (Homo sapiens); test: Inhibition of MDM4 in human U87MG cells assessed as increase in MDM2 mRNA expression at 100 nM after 8 hrs in presence of MDM2 inhibitor nutlin-3 and alphaVbeta3 inhibitor cilengitide by RT-PCR method; type: cell-based; how it was run: as §5
[29] = test system: U-87 MG; test: Antiproliferative activity against human U87MG cells at 100 nM after 72 hrs in presence of alphaVbeta3 inhibitor cilengitide and MDM2 inhibitor nutlin-3 by MTS assay; type: functional, cell-based; details: U-87MG ATCC; how it was run: as §1
[30] = molecular target: T3, Protein Mdm4 (Homo sapiens); test: Inhibition of MDM4 in human U87MG cells assessed as increase in PUMA mRNA expression at 100 nM after 24 hrs in presence of MDM2 inhibitor nutlin-3 by RT-PCR method; type: cell-based; how it was run: as §5

IC50 [2]: 22 nM | IC50 [5]: 116 nM | IC50 [11]: 1.4 nM
SMILES: N=C(N)Nc1cccc(C(=O)NCC(=O)N[C@@H](CC(=O)O)C(=O)NC(c2ccccc2)c2ccccc2)c1
Activity [1]: inactive | inhibition [3]: Active | inhibition [4]: Active | inhibition [6]: Active | inhibition [7]: Active | Activity [8]: Active | Activity [9]: 80% | inhibition [10]: inactive

IC50 [2]: 13 nM | IC50 [12]: > 1000 nM | IC50 [13]: > 1000 nM | IC50 [11]: 0.21 nM
SMILES: N=C(N)Nc1cccc(C(=O)NCC(=O)N[C@@H](CC(=O)O)C(=O)Nc2ccccc2)c1

IC50 [2]: 40 nM | IC50 [13]: > 1000 nM | IC50 [11]: 1.2 nM
SMILES: COc1ccc(CNC(=O)[C@H](CC(=O)O)NC(=O)CNC(=O)c2cccc(NC(=N)N)c2)cc1

inhibition [17]: 14.1% | inhibition [19]: 2.6%
SMILES: CC(C)[C@H]1C(=O)N[C@@H](CCCNC(=N)N)C(=O)NCC(=O)N[C@@H](CC(=O)O)C(=O)N[C@H](Cc2ccccc2)C(=O)N1C
Activity [14]: Active | Activity [15]: inactive | Activity [16]: Active | Activity [18]: Active | Activity ([9]; U-87MG ATCC): Active

IC50 [2]: 76 nM | IC50 [11]: 2.2 nM
SMILES: N=C(N)Nc1cccc(C(=O)NCC(=O)N[C@@H](CC(=O)O)C(=O)NCCc2ccc3ccccc3c2)c1

inhibition [20]: Active | inhibition [21]: Active | inhibition [22]: Active | inhibition [23]: Active | inhibition [24]: Active | inhibition [25]: Active | inhibition [27]: Active | inhibition [28]: Active | inhibition [30]: Active
SMILES: CCOc1cc(/C=C2\C(=O)N(c3ccccc3)N=C2C)cc(Cl)c1OCC(=O)OC
Activity [15]: inactive | Activity [26]: Active | Activity [29]: Active

IC50 [2]: 31 nM | IC50 [12]: > 1000 nM | IC50 [11]: 0.79 nM
SMILES: N=C(N)Nc1cccc(C(=O)NCC(=O)N[C@@H](CC(=O)O)C(=O)NCc2ccccc2)c1

IC50 [2]: 20 nM | IC50 [11]: 0.91 nM
SMILES: C[C@H](NC(=O)[C@H](CC(=O)O)NC(=O)CNC(=O)c1cccc(NC(=N)N)c1)c1ccccc1
